# Data reported in paper PMC7224986 (Journal of medicinal chemistry, 2016).
# How the values were obtained:
# mammalian actin = mammalian actin (Oryctolagus cuniculus, UniProt P68135); assay: Pyrene fluorescence actin polymerization assay; assay type: biochemical; settings: for inhibition at 10 µM: read-out: Inhibition of mammalian actin polymerization at 10 μM; for inhibition at 100 µM: read-out: Inhibition of mammalian actin polymerization at 100 μM; for Inhibition of mammalian actin polymerization at 10 μM: 10 μM compound
# Method in brief: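 Actin was 5% pyrene-labelled, held in Ca buffer G (2 mM Tris pH 8, 0.2 mM ATP). It was converted to the Mg2+ form (final 1 mM EGTA, 0.1 mM MgCl2) for 2 min at room temperature. Actin at 2.5 μM final was preincubated 1 min with compound in DMSO; latrunculin B was the positive control. Polymerisation was started with KCl 50 mM, imidazole 10 mM pH 7, MgCl2 1 mM, EGTA 1 mM. Pyrene fluorescence (ex 365/em 407 nm) was read every 15 s for 90 min, in triplicate.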
# T. gondii parasites = assay: Invasion inhibition assay of T. gondii into host fibroblast cells; assay type: cell-based, Toxoplasma gondii
# Method in brief: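 Type I RH strain, clone 2F, expressing E. coli β-galactosidase. Compound came from a 10 mM DMSO stock diluted in medium with 1% DMSO, which was also the vehicle control. Parasites were preincubated with compound for 20 min at room temperature. Then 5 × 10^2 parasites/well were added to confluent human foreskin fibroblasts in DMEM/10% FBS, centrifuged ~300g for 5 min, and cultured at 37°C, 5% CO2. EC50 from a variable-slope sigmoidal fit; three experiments, each in triplicate.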
Compound,inhibition at 10 µM (mammalian actin) [%],inhibition at 100 µM (mammalian actin) [%],other results
"COc1ccc(CN2C(=O)SC[C@H]2C2(OC)CC(OC(=O)c3ccccc3C3=CCCCC3)CCO2)cc1 (stereo partly drawn) [Compound 16, 2-Methoxy-2-((R)-3-(4-methoxybenzyl)-2-oxothiazolidin-4-yl)tetrahydro-2H-pyran-4-yl 2',3',4',5'-tetrahydro-[1,1'-biphenyl]-2-carboxylate]",< 10,< 10,–
"COc1ccc(CN2C(=O)SC[C@H]2C2(OC)CC(OC(=O)c3ccccc3-c3cccs3)CCO2)cc1 (stereo partly drawn) [Compound 15, 2-Methoxy-2-((R)-3-(4-methoxybenzyl)-2-oxothiazolidin-4-yl)tetrahydro-2H-pyran-4-yl 2-(thiophen-2-yl)benzoate]",< 10,< 10,–
"COc1ccc(CN2C(=O)SC[C@H]2C2(OC)CC(OC(=O)c3ccccc3-c3cccc4ccccc34)CCO2)cc1 (stereo partly drawn) [Compound 17, 2-Methoxy-2-((R)-3-(4-methoxybenzyl)-2-oxothiazolidin-4-yl)tetrahydro-2H-pyran-4-yl 2-(naphthalen-1-yl)benzoate]",< 10,< 10,–
"COc1ccc(CN2C(=O)SC[C@H]2C2(OC)CC(OC(=O)c3ccccc3I)CCO2)cc1 (stereo partly shown) [Compound 14, 2-Methoxy-2-(3-(4-methoxybenzyl)-2-oxothiazolidin-4-yl)tetrahydro-2H-pyran-4-yl 2-iodobenzoate]",< 10,< 10,–
"C/C1=C/C(=O)O[C@@H]2C[C@@H](CC[C@H](C)/C=C\CC1)O[C@@](O)([C@@H]1CSC(=O)N1)C2 [Latrunculin B, latrunculin B, reference compound]",–,–,"Inhibition of mammalian actin polymerization at 10 μM (mammalian actin; 2.5 μM actin, pyrene fluorescence): 100%; Inhibition of mammalian actin polymerization at 10 μM (mammalian actin; 2.5 μM actin, pyrene fluorescence, listed as latrunculin B): 100%; Inhibition of mammalian actin polymerization at 100 μM (mammalian actin; 100 μM compound, 2.5 μM actin, pyrene fluorescence): 100%"
"COc1ccc(CN2C(=O)SC[C@H]2C2(OC)CC(OC(=O)C3CCCC3)CCO2)cc1 (stereo partly drawn) [Compound 11, 2-Methoxy-2-((R)-3-(4-methoxybenzyl)-2-oxothiazolidin-4-yl)tetrahydro-2H-pyran-4-yl cyclopentanecarboxylate]",–,–,activity against T. gondii (in words) (T. gondii parasites): inactive
"CCCCC(=O)OC1CCOC(OC)([C@@H]2CSC(=O)N2Cc2ccc(OC)cc2)C1 (stereo partly drawn) [Compound 10, 2-Methoxy-2-((R)-3-(4-methoxybenzyl)-2-oxothiazolidin-4-yl)tetrahydro-2H-pyran-4-yl pentanoate]",–,–,activity against T. gondii (in words) (T. gondii parasites): inactive
